Results as given in ChEMBL document CHEMBL4373632, “3D QSAR-based design and liquid phase combinatorial synthesis of 1,2-disubstituted benzimidazole-5-carboxylic acid and 3-substituted-5H-benzimidazo[1,2-d][1,4]benzodiazepin-6(7H)-one derivatives as anti-mycobacterial agents” (Medchemcomm, 2019).
Converted amounts (≈) assume the structure as drawn.

Columns and labels:
[1] = test system: Mycobacterium tuberculosis; experiment: Antimycobacterial activity against Mycobacterium tuberculosis H37Rv after 14 days; assay type: functional; details: 336 h
How it was run: (§1)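 Mtb H37Rv grown in MB 7H9 (10% albumin dextrose saline, 0.2% glycerol, 0.05% tween-80) to OD600nm 0.2, diluted 1000× and added to 96-well plates with compounds (50 mM DMSO stocks). Tested range 0.05 to 50 μM. Incubated 37 °C for 14 days; MIC determined per standard protocol.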

THP-1 [2] = experiment: Cytotoxicity against human THP1 cells assessed as redution in cell viability at 50 uM by WST-1 assay; assay type: cell-based; details: thp-1, 50 µM
How it was run: (§2)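 THP-1 macrophages; viability read with the WST-1 cell proliferation kit following the manufacturer's protocol. Compounds came from 50 mM DMSO stocks, with 50 μM the highest final concentration tested.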

[3] = test system: Mycobacterium tuberculosis; experiment: Antimycobacterial activity against Mycobacterium tuberculosis H37Rv infected in human THP-1 cells assessed as reduction in microbial growth after 4 days by ten-fold serial dilution method; assay type: functional
How it was run: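 PMA-differentiated THP-1 macrophages (2 × 10^5 per well) infected with Mtb H37Rv at MOI 1:10. At 4 h, extracellular bacteria removed with 200 μg ml–1 amikacin in RPMI for 2 h. At 24 h, cells were washed and given RPMI with drug at non-cytotoxic concentration for 4 days. Lysis in PBS–0.1% Triton X-100, then 10-fold serial dilutions plated on MB 7H11 for 3–4 weeks at 37 °C. Triplicate wells, mean + S.E.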

THP-1 [4] = experiment: Cytotoxicity against human THP1 cells assessed as redution in cell viability at 10 uM by WST-1 assay; assay type: cell-based; details: thp-1, 10 µM; how it was run: as §2
[5] = Lipophilicity, logP of compound; assay type: physicochemical; details: octanol/water
[6] = test system: Mycobacterium tuberculosis; experiment: Antimycobacterial activity against Mycobacterium tuberculosis; assay type: functional; how it was run: as §1

CC(C)c1nc2cc(C(=O)O)ccc2n1-c1cccnc1
MIC [1]: 50 µM (≈ 14.1 µg/mL)

O=C1Cn2c(nc3ccccc32)-c2ccc(NC(=O)c3ccc(Br)cc3)cc2N1
MIC [1]: > 50 µM

COc1cccc(-n2c(C(C)C)nc3cc(C(=O)O)ccc32)c1O
Activity (THP-1 [2]): Non-Toxic | MIC [1]: 0.78 µM (≈ 0.255 µg/mL)

CC(C)c1nc2cc(C(=O)O)ccc2n1-c1ccc(N(C)C)cc1
MIC [1]: 50 µM (≈ 16.2 µg/mL)

CC(C)c1nc2cc(C(=O)O)ccc2n1-c1ccccc1Cl
MIC [1]: > 50 µM

CC(C)c1nc2cc(C(=O)O)ccc2n1-c1ccncc1
MIC [1]: 25 µM (≈ 7.03 µg/mL)

CC(C)c1nc2cc(C(=O)O)ccc2n1Cc1cccc(F)c1
MIC [1]: 12.5 µM (≈ 3.9 µg/mL)

Nc1ccc2c(c1)NC(=O)Cn1c-2nc2ccccc21
Activity (THP-1 [2]): Non-Toxic | fold change (FC) [3]: 8 - 10 | MIC [1]: 0.0975 µM (≈ 0.0258 µg/mL)

CCOC(=O)C(=O)Nc1ccc2c(c1)NC(=O)Cn1c-2nc2ccccc21
Activity (THP-1 [2]): Non-Toxic | MIC [1]: 0.78 µM (≈ 0.284 µg/mL)

O=C1Cn2c(nc3ccccc32)-c2ccc(NC(=O)c3ccc(Cl)cc3)cc2N1
Activity (THP-1 [2]): Non-Toxic | fold change (FC) [3]: 8 - 10 | MIC [1]: 1.56 µM (≈ 0.628 µg/mL)

Cc1ccc(C(=O)Nc2ccc3c(c2)NC(=O)Cn2c-3nc3ccccc32)cc1
Activity (THP-1 [4]): Non-Toxic | MIC [1]: 0.39 µM (≈ 0.149 µg/mL)

O=C1Cn2c(nc3ccccc32)-c2ccc(NC(=O)c3ccccc3)cc2N1
MIC [1]: > 50 µM

NNC(=O)c1ccncc1 [ISONIAZID]
fold change (FC) [3]: 30 | MIC [1]: 0.39 µM (≈ 0.0535 µg/mL)

O=C(CCc1ccccc1)Nc1cc2nc(C3CCCCC3)[nH]c2cc1N1CC1
logP [5]: 4.57

COc1ccc(C(=O)Nc2ccc3c(c2)NC(=O)Cn2c-3nc3ccccc32)cc1
MIC [1]: 3.12 µM (≈ 1.25 µg/mL)

COc1ccc(S(=O)(=O)Nc2ccc3c(c2)NC(=O)Cn2c-3nc3ccccc32)cc1
MIC [1]: 1.56 µM (≈ 0.678 µg/mL)

Cc1ccc(C(=O)N2CCC(Cn3c(C(C)C)nc4cc(C(=O)O)ccc43)CC2)cc1
MIC [1]: 25 µM (≈ 10.5 µg/mL)

CC(C)c1nc2cc(C(=O)O)ccc2n1-c1cccc([N+](=O)[O-])c1
MIC [1]: 25 µM (≈ 8.13 µg/mL)

CCN(CC)c1ccc(/C=C/C(=N/Nc2nc(C)cs2)C2=Cc3ccccc3C2)cc1
logP [5]: 6.03 | MIC90 [6]: 2.5 µg/mL (≈ 5.83 µM)

CC(C)c1nc2cc(C(=O)O)ccc2n1-c1ccc(Br)cc1
MIC [1]: 50 µM (≈ 18 µg/mL)

O=C1Cn2c(nc3ccccc32)-c2ccc(NC(=O)c3ccc(F)cc3)cc2N1
Activity (THP-1 [2]): Non-Toxic | fold change (FC) [3]: 8 - 10 | MIC [1]: 0.195 µM (≈ 0.0753 µg/mL)

CC(C)c1nc2cc(C(=O)O)ccc2n1CC1CCN(C(=O)c2ccc(F)cc2)CC1
MIC [1]: 50 µM (≈ 21.2 µg/mL)

COc1ccc(C(=O)N2CCC(Cn3c(C(C)C)nc4cc(C(=O)O)ccc43)CC2)cc1
MIC [1]: 50 µM (≈ 21.8 µg/mL)

COc1cc(-n2c(C(C)C)nc3cc(C(=O)O)ccc32)cc(OC)c1O
Activity (THP-1 [2]): Non-Toxic | fold change (FC) [3]: 8 - 10 | MIC [1]: 0.78 µM (≈ 0.278 µg/mL)

O=C1Cn2c(nc3ccccc32)-c2ccc(NC(=O)c3ccc([N+](=O)[O-])cc3)cc2N1
fold change (FC) [3]: 8 - 10 | Activity (THP-1 [4]): Non-Toxic | MIC [1]: 0.195 µM (≈ 0.0806 µg/mL)

CC(C)c1nc2cc(C(=O)O)ccc2n1-c1ccc(C#N)cc1
MIC [1]: 50 µM (≈ 15.3 µg/mL)

CC(C)c1nc2cc(C(=O)O)ccc2n1-c1ccc(O)cc1
MIC [1]: 50 µM (≈ 14.8 µg/mL)

COc1ccc(-n2c(C(C)C)nc3cc(C(=O)O)ccc32)cc1OC
MIC [1]: 25 µM (≈ 8.51 µg/mL)
